# Test results: ChEMBL document CHEMBL4364261, “Positive Charge Patterning and Hydrophobicity of Membrane-Active Antimicrobial Peptides as Determinants of Activity, Toxicity, and Pharmacokinetic Stability” (J Med Chem, 2019)
# Activity calls are given as the source filed them. The calls are words filed in the database; no cut-off is given here.
# Tested on: Lipid bilayer
# Experiment: Binding affinity to 11,12-BrPC-loaded POPC membrane at 10 uM by tryptophan fluorescence method
# Format: ADME
# Conditions: not given
row,Activity,Substance
1,Active,H-KALKKFLKAWAKLFKAL-NH2
2,Not Active,H-KKKKKKALFALWLAFLA-NH2

# Tested on: Lipid bilayer
# Experiment: Binding affinity to terbium(3)-loaded POPC membrane at 10 uM measured for 10 mins by fluorescence assay relative to control
# Format: ADME
# Conditions: not given
# Method in brief: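 Tb3+-loaded liposomes, E. coli lipid or POPC, size-exclusion exchanged and diluted to 2.5% (v/v) in dipicolinic acid buffer, stirring. Peptide added at 10 μM. Tb3+ excited at 314 nm, emission at 544 nm recorded for 10 min. Liposome-only signal subtracted, normalized to a 0.1% Triton-lysed control as 100% disruption.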
row,Substance,Activity [%]
1,H-KKKKAAFLKLWLKLFAA-NH2,25 to 70
2,H-KKKKKKALFALWLAFLA-NH2,4 to 8

# Continued, values first:
row,Activity [%],Substance
1,25 to 70,H-KKKKKALFLKLWAAFLA-NH2
2,25 to 70,H-KALKKFLKAWAKLFKAL-NH2
3,25 to 70,H-KKKAAFLKLWAKLFKAL-NH2
4,25 to 70,H-KKLKAFLKAWAKLFKAL-NH2

# Tested on: Lipid bilayer
# Experiment: Binding affinity to POPC membrane at 25 uM by CD spectroscopic analysis
# Format: ADME
# Conditions: not given
# Method in brief: (§1)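 CD spectra of 25 μM peptide in 10 mM Tris, 10 mM NaCl, pH 7.4, with 2 mg/mL E. coli total lipid extract or POPC liposomes, equilibrated overnight. Helicity judged at 222 nm. Average of at least three independent experiments.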
row,Substance,Activity
1,H-KKKKAAFLKLWLKLFAA-NH2,Active
2,H-KKKKKKALFALWLAFLA-NH2,Active

# The next lines start with the values.
row,Activity,Substance
1,Active,H-KKKKKALFLKLWAAFLA-NH2
2,Active,H-KALKKFLKAWAKLFKAL-NH2
3,Active,H-KKKAAFLKLWAKLFKAL-NH2
4,Active,H-KKLKAFLKAWAKLFKAL-NH2

# Tested on: Escherichia coli
# Experiment: Induction of terbium(3)-loaded Escherichia coli lipid extract liposome membrane disruption at 10 uM measured after 20 mins by fluorescence assay relative to control
# Format: cell membranes
# Conditions: not given
row,Substance,Activity [%]
1,H-KKKKAAFLKLWLKLFAA-NH2,40
2,H-KKKKKKALFALWLAFLA-NH2,80

# Further lines, results first:
row,Activity [%],Substance
1,40,H-KKKKKALFLKLWAAFLA-NH2
2,40,H-KALKKFLKAWAKLFKAL-NH2
3,40,H-KKKAAFLKLWAKLFKAL-NH2
4,40,H-KKLKAFLKAWAKLFKAL-NH2

# Tested on: Pseudomonas aeruginosa
# Experiment: Antibacterial activity against tobramycin-pretreated Pseudomonas aeruginosa isolate 287 measured after 20 hrs by microtiter dilution method
# Format: functional
# Conditions: not given
# Method in brief: (§2)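 Mueller-Hinton broth microdilution; 2-fold serial dilutions of peptide from 0 to 50 μM incubated 20 h at 37 °C with 50 000 cfu/well from an overnight MHB culture. Bacterial growth read as background-subtracted OD600. MIC recorded as the peptide concentration at which growth is inhibited. P. aeruginosa isolates came from sputum of cystic fibrosis patients with infections persisting after inhaled tobramycin.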
row,Substance,MIC [µM]
1,H-KKKKAAFLKLWLKLFAA-NH2,> 50
2,H-KKKKKKALFALWLAFLA-NH2,25

# The next substances have a lower MIC than those just listed; values first:
row,MIC [µM],Substance
1,6.3,H-KKKKKALFLKLWAAFLA-NH2
2,3.1,H-KALKKFLKAWAKLFKAL-NH2
3,3.1,H-KKKAAFLKLWAKLFKAL-NH2
4,3.1,H-KKLKAFLKAWAKLFKAL-NH2

# Tested on: Pseudomonas aeruginosa
# Experiment: Antibacterial activity against tobramycin-pretreated Pseudomonas aeruginosa isolate 214 measured after 20 hrs by microtiter dilution method
# Format: functional
# Conditions: not given
# Method in brief: as §2
row,Substance,MIC [µM]
1,H-KKKKAAFLKLWLKLFAA-NH2,> 50
2,H-KKKKKKALFALWLAFLA-NH2,50

# Results, then the substance that gave them:
row,MIC [µM],Substance
1,6.3,H-KKKKKALFLKLWAAFLA-NH2
2,3.1,H-KALKKFLKAWAKLFKAL-NH2
3,3.1,H-KKKAAFLKLWAKLFKAL-NH2
4,3.1,H-KKLKAFLKAWAKLFKAL-NH2

# Tested on: Pseudomonas aeruginosa
# Experiment: Antibacterial activity against tobramycin-pretreated Pseudomonas aeruginosa isolate 380 after 20 hrs by microtiter dilution method
# Format: functional
# Conditions: not given
# Method in brief: as §2
row,Substance,MIC [µM]
1,H-KKKKAAFLKLWLKLFAA-NH2,> 50
2,H-KKKKKKALFALWLAFLA-NH2,> 50

# Second part, the substance after the results:
row,MIC [µM],Substance
1,> 50,H-KKKKKALFLKLWAAFLA-NH2
2,6.3,H-KALKKFLKAWAKLFKAL-NH2
3,3.1,H-KKKAAFLKLWAKLFKAL-NH2
4,1.5,H-KKLKAFLKAWAKLFKAL-NH2

# Tested on: Escherichia coli
# Experiment: Antibacterial activity against Escherichia coli K-12 measured after 20 hrs by microtiter dilution method
# Format: functional
# Conditions: K-12, 20 h
# Method in brief: as §2
row,Substance,MIC [µM]
1,H-KKKKAAFLKLWLKLFAA-NH2,12.5
2,H-KKKKKKALFALWLAFLA-NH2,12.5

# Continued, values first:
row,MIC [µM],Substance
1,3.1,H-KKKKKALFLKLWAAFLA-NH2
2,1.6,H-KALKKFLKAWAKLFKAL-NH2
3,3.1,H-KKKAAFLKLWAKLFKAL-NH2
4,1.6,H-KKLKAFLKAWAKLFKAL-NH2

# Tested on: not listed separately
# Experiment: Hemolytic activity in human RBC assessed as hemolysis at 40 uM measured after 1 hr
# Format: ADME, cell-based, Erythrocyte
# Conditions: human red blood cells (erythrocytes), read-out: Activity
# Method in brief: (§3)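 Fresh human erythrocytes washed and resuspended in PBS to a final 4% (v/v). Incubated 1 h at 37 °C with 2-fold serial peptide dilutions from 0 to 640 μM. Supernatant absorbance at 540 nm; PBS taken as 0% and 1% Triton as 100% hemolysis. Standard deviation reported; one-way ANOVA applied.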
row,Substance,"hemolysis at 1 h, 40 µM [%]"
1,H-KALKKFLKAWAKLFKAL-NH2,81
2,H-KKKAAFLKLWAKLFKAL-NH2,100
3,H-KKKKAAFLKLWLKLFAA-NH2,8
4,H-KKKKKALFLKLWAAFLA-NH2,49
5,H-KKKKKKALFALWLAFLA-NH2,33
6,H-KKLKAFLKAWAKLFKAL-NH2,89

# Tested on: Pseudomonas aeruginosa
# Experiment: Antibacterial activity against tobramycin-pretreated Pseudomonas aeruginosa isolate 330 after 20 hrs by microtiter dilution method
# Format: functional
# Conditions: not given
# Method in brief: as §2
row,Substance,MIC [µM]
1,H-KKKKAAFLKLWLKLFAA-NH2,> 50
2,H-KKKKKKALFALWLAFLA-NH2,> 50

# Results, then the substance that gave them:
row,MIC [µM],Substance
1,12.5,H-KKKKKALFLKLWAAFLA-NH2
2,6.3,H-KALKKFLKAWAKLFKAL-NH2
3,6.3,H-KKKAAFLKLWAKLFKAL-NH2
4,6.3,H-KKLKAFLKAWAKLFKAL-NH2

# Tested on: Escherichia coli
# Experiment: Binding affinity to Escherichia coli lipid extract liposome membrane at 10 uM by tryptophan fluorescence quenching method
# Format: cell membranes
# Conditions: not given
# Method in brief: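 Acrylamide quenching of Trp; peptide 10 μM with 0.8 mg/mL E. coli lipid liposomes. Excitation at 295 nm, emission 310–400 nm. Read-out is the Stern–Volmer slope, with larger slopes meaning more quenching. At least two independent experiments, error given as standard deviation.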
row,Activity,Substance
1,inactive,H-KALKKFLKAWAKLFKAL-NH2
2,Active,H-KKKKKKALFALWLAFLA-NH2

# Tested on: Lipid bilayer
# Experiment: Binding affinity to POPC membrane at 10 uM by tryptophan fluorescence method
# Format: ADME
# Conditions: not given
# Method in brief: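 Peptide at 10 μM in 10 mM Tris, 10 mM NaCl, pH 7.4, with 0.8 mg/mL E. coli total lipid extract or POPC liposomes, equilibrated overnight before recording. Trp excited at 280 nm, emission scanned 300–400 nm. After background subtraction, the wavelength of maximal emission was taken.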
row,Substance,Activity
1,H-KKKKAAFLKLWLKLFAA-NH2,Active
2,H-KKKKKKALFALWLAFLA-NH2,Active

# Second part, the substance after the results:
row,Activity,Substance
1,Active,H-KKKKKALFLKLWAAFLA-NH2
2,Active,H-KALKKFLKAWAKLFKAL-NH2
3,Active,H-KKKAAFLKLWAKLFKAL-NH2
4,Active,H-KKLKAFLKAWAKLFKAL-NH2

# Tested on: Escherichia coli
# Experiment: Binding affinity to Escherichia coli lipid extract liposome membrane at 25 uM by CD spectroscopic analysis
# Format: cell membranes
# Conditions: not given
# Method in brief: as §1
row,Substance,Activity
1,H-KKKKAAFLKLWLKLFAA-NH2,Active
2,H-KKKKKKALFALWLAFLA-NH2,Active

# More lines, now with the values ahead:
row,Activity,Substance
1,Active,H-KKKKKALFLKLWAAFLA-NH2
2,Active,H-KALKKFLKAWAKLFKAL-NH2
3,Active,H-KKKAAFLKLWAKLFKAL-NH2
4,Active,H-KKLKAFLKAWAKLFKAL-NH2

# Tested on: not listed separately
# Experiment: Hemolytic activity in human RBC assessed as hemolysis at 320 to 640 uM measured after 1 hr
# Format: ADME, cell-based, Erythrocyte
# Conditions: human red blood cells (erythrocytes), read-out: Activity
# Method in brief: as §3
row,Substance,"hemolysis at 1 h, up to 640 µM [%]"
1,H-KALKKFLKAWAKLFKAL-NH2,< 1
2,H-KKLKAFLKAWAKLFKAL-NH2,< 1

# Tested on: Pseudomonas aeruginosa
# Experiment: Antibacterial activity against Pseudomonas aeruginosa PAO1 measured after 20 hrs by microtiter dilution method
# Format: functional
# Conditions: PAO1, 20 h
# Method in brief: as §2
row,Substance,MIC [µM]
1,H-KKKKAAFLKLWLKLFAA-NH2,> 50
2,H-KKKKKKALFALWLAFLA-NH2,> 50

# Results, then the substance that gave them:
row,MIC [µM],Substance
1,12.5,H-KKKKKALFLKLWAAFLA-NH2
2,3.1,H-KALKKFLKAWAKLFKAL-NH2
3,3.1,H-KKKAAFLKLWAKLFKAL-NH2
4,3.1,H-KKLKAFLKAWAKLFKAL-NH2
